# RanGTP-Imp inh = inhibitors of RanGTP-importin-beta interaction, primary screen, biochemical, FRET, CFP-Ran, YFP-importin-beta, homogeneous; Ran GTPase (GTP-bound) - importin-beta complex; cell-free CFP-Ran/YFP-importin-beta FRET ratio; inhibition, % (no concentration beside the values); 300,000 tested, 1.1% active; AID 2216, 2009;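 active = more than half of the replicate wells show a fall in the fluorescence ratio signal beyond about 16%, limit read from the data, passing the limit was not always enough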;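 note: 0% = DMSO wells and 100% = Ran loaded with GDP instead of GTP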
# eIF4E 4G PPI = eIF4E–eIF4G protein interaction inhibitors, primary screen, biochemical, uHTS, TR-FRET, eIF4GI fragment | 220,000 tested, 0.37% active | TR-FRET eIF4E-eIF4GI(517-606) binding, 2 h | inhibition, % at 21.7 µM | AID 782, 2007;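 active = inhibition above about 30%, limit read from the data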;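 note: 0% = full FRET control wells and 100% = background wells lacking eIF4GI fragment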
# Hck Nef HTS = inhibitors of Nef-activated human Hck kinase, primary screen, biochemical, Z-Lyte FRET, 384-well, Hck-YEEI; Tyrosine-protein kinase HCK (Homo sapiens), P08631; Recombinant Hck-YEEI plus Nef, Z-Lyte FRET kinase assay; inhibition, % at 20 µM; 220,000 tested, 0.68% active;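 active = Hck-Nef kinase inhibition above about 50%, limit read from the data; inactive = inhibition below that limit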;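 note: 0% = DMSO with Hck plus Nef and 100% = Hck alone without Nef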
# PERK inhibitor = block of dimerizer-induced PERK translation repression, primary screen, PERK inhibitor project, CHO PERK-DD cells, SEAP luminescence, HTS; Eukaryotic translation initiation factor 2-alpha kinase 3 (Homo sapiens), Q9NZJ5; inhibition, % at 5.6 µM; CHO PERK-DD fusion, SEAP luminescence translation reporter; AID 1416, 2008; 220,000 tested, 0.17% active;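 active = inhibition above the mean inhibition of all tested compounds plus 3 SD, set separately per screening campaign, cut at about 2.9% in these data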;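 note: PERK kinase domain activated by AP20187 dimerizer at 100 nM; 0% = DMSO with dimerizer and 100% = rapamycin at 8.4 µM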
# Runt-SMMHC FRET = inhibitors of RUNX1 Runt–CBFb-SMMHC binding, primary screen, biochemical, FRET, Cerulean-Runt, Venus-CBFb-SMMHC, uHTS; Cerulean-Runt/Venus-CBFb-SMMHC FRET ratio 530/480, 1 h; inhibition, % at 20 µM; 220,000 tested, 0.74% active;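 active = mean inhibition across duplicate retests at 20 µM reaching about 50%, limit read from the data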;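 note: 0% = DMSO wells and 100% = wells with excess untagged CBFb-SMMHC; inhibitors lower the FRET ratio by blocking Runt binding to CBFb-SMMHC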
# Runt-CBFb FRET = inhibitors of RUNX1 Runt–CBFb binding, primary screen, biochemical, FRET, Cerulean-Runt, Venus-CBFb, uHTS; Cerulean-Runt/Venus-CBFb FRET ratio 530/480, 1 h; inhibition, % at 20 µM; AID 1496, 2009; Runt-related transcription factor 1 (Homo sapiens) + Core-binding factor subunit beta …; 220,000 tested, 0.46% active;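 active = inhibition over about 50% at 20 µM in the single-dose screen, limit read from the data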;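 note: 0% = DMSO wells and 100% = excess unlabeled CBFb competitor control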
#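 Assay system: Cerulean-Runt domain fusion protein, energy donor; Signal: fluorescence energy transfer, 422 nm excitation, 530/480 nm emission; Timing: 1 h compound exposure, room temperature; Control set: unlabeled CBFb; Medium: Tris buffer pH 7.5 with salts and BSA; Compound: single test concentration of 20 µM, 1% DMSO final; Probe or stimulus: Venus-CBFb 100 nM.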
# YIC counter = YIC intramolecular FRET probe signal interference, dose response, counter-screen for RanGTP-importin-beta inhibitor project, biochemical, fluorescence FRET; IC50, µM; 1,000 tested, 40% active; shares compounds with RanGTP-Imp inh; Purified YIC probe, intramolecular FRET ratio YFP/CFP;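 active = fitted half-maximal inhibitory concentration no more than tenfold above the top dose tested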
# * hit, by the source's call; . = no result given. A selection: hits, their analogues and other compounds. The true share with any hit is near 2.2%.
SMILES,RanGTP-Imp inh,eIF4E 4G PPI,Hck Nef HTS,PERK inhibitor,Runt-SMMHC FRET,Runt-CBFb FRET,YIC counter
CCn1nc(CC(=O)Nc2ccc(-n3cnnn3)c(C)c2)c2ccccc2c1=O,1,-6,7,-1,0,-1,.
O=C(NCc1ccco1)c1ccc(NS(=O)(=O)c2cccc(F)c2)cc1,1,.,.,.,.,.,.
COc1cc(/C=C(\C#N)C(=O)Nc2cccc3ncccc23)cc(OC)c1OC,36*,1,3,1,54,42,>50
COc1ccc(C(=O)NCC(=O)OCC(=O)N2CCN(S(=O)(=O)c3ccccc3)CC2)cc1,-3,8,2,0,-2,-2,.
CCOC(=O)c1nn(-c2cccc(Cl)c2)c(C)c1C(C)=O,1,-5,1,1,1,1,.
Fc1ccccc1N1CC(c2ccccc2)C(c2cccs2)=N1 (stereo not drawn),20*,1,39,1,62*,28,14*
COC(=O)C1=CN(c2cc(C)cc(C)c2)C=C(C(=O)OC)C1c1ccc(OC)c(O)c1,-2,.,.,.,.,.,.
COCCCn1c(C(=O)N2CCOCC2)cc2c(=O)n3ccccc3nc21,0,.,.,.,.,.,.
Cc1ccc2nc(N3CCN(Cc4nnnn4Cc4ccccc4)CC3)c(C#N)cc2c1,17*,-45,4,-1,62*,26,22*
CCNc1nnc(CSc2nc3ccccc3s2)s1,18*,-4,10,1,3,0,>50
CC(O)CNc1nc2ccccc2n1CC(=O)NC12CC3CC(CC(C3)C1)C2 (stereo not drawn),22*,2,26,0,1,-3,>50
CCC(=O)NCCNc1nc2cc(C)c(C)cc2cc1C#N,34*,-1,6,0,47,10,14*
COc1ccc(-c2ccc3c(N)c(C(=O)c4cccc(OC)c4)sc3n2)cc1,5,-17,10,-1,-109,-14,.
CCN1C(=O)[C@H]2[C@@H](c3ccc(OC)cc3)N3C(=O)CN(Cc4ccccc4)C(=O)[C@@]3(C)[C@H]2C1=O,0,.,.,.,.,.,.
CCOc1ccc(NS(=O)(=O)c2ccc3c(c2)CCN3C(=O)CCC(=O)O)cc1,28*,-2,0,1,-3,-1,>50
C#CCOCCOCCOCCNc1nc(N2CCN(C(=O)[C@H](CCCCN)n3cc(CCCC)nn3)CC2)nc(N2CCN(C(=O)[C@H](Cc3ccc(O)cc3)n3cc(CCO)nn3)CC2)n1,4,0,11,0,1,-2,.
Cn1nnnc1SCC(=O)Nc1nn(-c2ccccc2)nc1C(N)=O,18*,-5,15,0,-3,1,>50
COC(=O)Nc1ccc(NC(C)=O)cc1,17*,-2,1,1,0,-1,>50
O=C(Nc1cccc(CCc2ccccn2)c1)c1cc(F)c(F)cc1Cl,3,6,5,-1,3,-3,.
O=C(Nc1ccccc1C(=O)O)c1ccc2c(c1)C(=O)N(c1cccc([N+](=O)[O-])c1)C2=O,1,.,.,.,.,.,.
CSC(=Nc1ccccc1)Nc1ccccc1,1,0,7,2.9*,-4,1,.
COc1ccc(CCn2c(=N)c(C(=O)NC3CCCCC3)cc3c(=O)n4ccccc4nc32)cc1,19*,.,.,.,.,.,>50
COc1ccc(NC(=S)Nc2cc(C)ccn2)c(OC)c1,0,-7,1,-1,2,4,.
Cc1nc(N2CCCCC2)c2ccsc2n1,-6,-4,-12,1,3,1,.
O=C(Nc1ccncc1)c1ccc2ncsc2c1,6,.,.,.,.,.,.
Cc1cc(O)c(C2(O)C(=O)Nc3cc(Br)ccc32)cc1C (stereo not drawn),1,.,.,.,.,.,.

# Compound activity as filed in PubChem BioAssay.
